# The sample as a whole holds a higher share of hits than the screen did.
# Pf gametocyte = late stage P. falciparum gametocyte viability inhibitors, primary screen, ATP luminescence, HTS; P. falciparum stage V gametocytes, 24 h; inhibition, % at 10.9 µM; 0.065% of 150,000 active;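 active = inhibition above the mean plus 3 SD of compounds within the control limits, set per campaign, cut at about 38% in these data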;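 note: 0% = DMSO wells and 100% = medium only without gametocytes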
# ROMK primary = ROMK potassium channel modulators, primary screen, cell-based, thallium flux, MLSMR library; ATP-sensitive inward rectifier potassium channel 1 (Homo sapiens), P48048; Tet-inducible ROMK, thallium flux fluorescence; actives lie on both sides; B-score at 10 µM; 2% of 130,000 active; AID 1918, 2009;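 active = signal ratio slope over the read window, or its plate-corrected B-score, at least 3 SD from the plate mean, either direction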;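 note: B-score of the F/F0 ratio slope over 7 to 12 s after thallium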
# Target sequence (P48048 whole entry, looked up): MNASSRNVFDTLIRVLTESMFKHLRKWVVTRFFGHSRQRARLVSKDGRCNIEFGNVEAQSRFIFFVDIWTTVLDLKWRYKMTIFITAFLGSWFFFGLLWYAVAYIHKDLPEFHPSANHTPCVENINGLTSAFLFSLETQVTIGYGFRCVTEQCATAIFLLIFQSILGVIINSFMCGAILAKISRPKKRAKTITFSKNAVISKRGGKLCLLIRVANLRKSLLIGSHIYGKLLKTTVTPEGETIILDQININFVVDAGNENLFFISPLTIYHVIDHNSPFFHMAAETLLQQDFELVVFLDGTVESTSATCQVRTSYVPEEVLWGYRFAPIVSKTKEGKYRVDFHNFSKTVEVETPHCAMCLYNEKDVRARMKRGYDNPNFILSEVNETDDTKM
# Biofilm kill mix = clotrimazole potentiators killing C. albicans biofilm, primary screen, 4-compound mixtures | C. albicans biofilm persisters + clotrimazole, fluorescence viability; primary screen in compound mixtures of four per well | inhibition, % at 7.6 µM | 0.02% of 120,000 active;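 active = inhibition above 30.3% in the primary screen of four-compound pools, then above 30% when the compound was retested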;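 note: compounds exposed to preformed 24 h biofilms for 48 h; 0% = untreated biofilm control and 100% = clotrimazole plus chlorhexidine kill blank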
#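 Incubation: 24 h biofilm formation, then 48 h compound exposure, 37 °C | Material: C. albicans biofilms | Buffer or medium: RPMI/MOPS medium, pH 7.0 | Measured by: 2-h Alamar Blue fluorescence, 535/590 nm excitation/emission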
# ROMK retest = ROMK channel modulator hit retest, confirmation, cell-based, thallium flux, duplicate, resupplied hits | shares compounds with ROMK primary | fluorescence ratio; stronger effect = lower value | normalized thallium flux (F/F0 slope) at 10 µM | 54% of 3,000 active | AID 1917, 2009;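 active = Flux at 10 µM at least 3 SD below or above vehicle control mean in one or both replicates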
# Active calls of the source: *; ? = inconclusive; nt = no result given.
SMILES,Pf gametocyte,ROMK primary,Biofilm kill mix,ROMK retest
CCn1nnc(NC(=O)C(c2ccccc2)c2ccccc2)n1,9.1,-7.34*,25.5,0.0773
COC(=O)c1c(C)nc(C)c2c(=O)oc3ccccc3c12,nt,nt,nt,?
O=C(O)c1cc([N+](=O)[O-])ccc1NCc1cccnc1,0.4,nt,nt,nt
Clc1cccc(-c2cc3nc4c(c(N5CCN(c6cnccn6)CC5)n3n2)CCCC4)c1,-22.4,nt,-6.5,nt
COc1ccc(/C=N\NC(=O)c2c(C)nc3ccc(Br)cn23)cc1,25.9,2.31*,10.7,0.0982*
COc1ccc(N2C(=O)[C@@H]3C(c4cccnc4)=NO[C@@H]3C2=O)cc1,1.7,nt,8.3,nt
N#CC1=C(N)Nc2ncnn2C1c1ccc(F)cc1 (stereo not drawn),-3.1,nt,6.5,nt
NC(=O)c1nc(-c2ccco2)nc2c1[nH]c(=O)n2-c1ccc(Cl)c(Cl)c1,-9.8,nt,24.2,nt
Cn1c(NC(=O)C[n+]2cc(-c3ccc(Cl)cc3)n3c2CCC3)cc(=O)n(C)c1=O,nt,-0.812,11.1,nt
CN(C)S(=O)(=O)c1ccc(NC(=O)COC(=O)C2COc3ccccc3O2)cc1 (stereo not drawn),-8.0,-0.433,-3.5,nt
CN(C)S(=O)(=O)c1cccc(C(=O)Nc2ccc(S(=O)(=O)N3CCCC3)cc2)c1,15.5,-0.00355,9.6,nt
N#CC1=C(SCC(=O)NC2CC2)NC(=O)C(C#N)C12CCCCC2 (stereo not drawn),10.8,0.542,nt,nt
CC(=O)c1cc2c(cc1NC(=O)C1CCC1)OCO2,-22.4,0.381,12.7,nt
CCOC(=O)N1CCC(N2CCN(c3ccccc3)CC2)CC1,-0.7,nt,nt,nt
COc1ccc(OC)c(NC(=O)c2sc3nc(Cc4ccccc4)cc(C(F)(F)F)c3c2N)c1,-32.3,-4.23*,nt,0.0327*
Cn1c(=O)c2cc3ccccc3nc2n(C)c1=O,-13.4,-5.07*,11.5,?
COc1ccc(OC)c(CC(NC(C)=O)C(=O)NC2CCN(c3c(Cc4ccccc4)c(C)nc4ncnn34)CC2)c1 (stereo not drawn),nt,0.0058,10.1,nt
COc1ccc(-c2cc(C(=O)NCc3cccs3)no2)cc1,-0.8,0.785,13.4,nt
CCCCOC(=O)CSC1=C(C#N)C(c2cccnc2)C(C(=O)OCC)=C(c2ccccc2)N1 (stereo not drawn),13.5,-3.38*,6.3,0.0668*
CCOC(=O)C1=C(C)OC(N)=C(C#N)C1c1ccc(C)s1 (stereo not drawn),14.1,3.23*,7.8,0.0639*
Cc1cccc(NC(=O)c2ccc([N+](=O)[O-])cc2Cl)n1,nt,0.71,14.0,nt
Cc1ccc2cc(C#N)c(N3CCCN(C(=O)C4CCCO4)CC3)nc2c1 (stereo not drawn),-1.1,0.887,nt,nt
COc1cccc(-n2nnnc2SCC(=O)NCc2ccco2)c1,8.5,0.679,nt,nt
Cc1[nH]n(-c2ccc(Cl)c(Cl)c2)c(=O)c1CCO,-23.2,1.01,-2.9,nt
O=C(/C=C/c1ccccc1Cl)c1cccnc1,nt,-7.35*,nt,0.044*
SMILES,Pf gametocyte,ROMK primary,Biofilm kill mix,ROMK retest
C[C@H]1CN([C@@H](C)CO)C(=O)c2cccc(NC(=O)C3CC3)c2O[C@H]1CN(C)Cc1ccncc1,-27.1,nt,nt,nt
CCc1cc(OCCCCNCc2ccccc2)ccc1Cl,12.8,-3.61*,10.7,0.0543*
CCCCCCCCCC[n+]1cccc(C(=O)N(CC)CC)c1,-2.3,-1.66,17.9,nt
Cc1sc2ncnc(NC3CCN(Cc4ccccc4)CC3)c2c1C,10.1,-3.72*,6.5,?
N#Cc1c2ccc(OCC(N)=O)cc2n2ccccc12,-11.2,-3.19*,20.1,0.0508*
Cc1ccc(/C([O-])=C(/C(=S)Nc2ccc(SC(F)F)cc2)[n+]2ccccc2)cc1[N+](=O)[O-],-3.6,0.474,7.1,nt
Cc1cccc(C(=O)NC(=S)NCc2cccnc2)c1,nt,nt,6.0,nt
Cc1cc(C)n2nc(SCC(=O)c3cc(C)n(-c4cc(C)on4)c3C)nc2n1,nt,nt,nt,0.0775
O=S(=O)(Nc1nc2c(s1)CCCC2)c1ccc(F)cc1,nt,-1.17,nt,nt
Cc1cn2c(-c3ccc(Cl)cc3)nnc2s1,nt,nt,nt,0.0708
COc1cc2cc(C#N)c(SCC(=O)N3CCOCC3)nc2cc1OC,nt,0.233,9.7,nt
O=C(Nc1cc(S(=O)(=O)N2CCCCC2)ccc1O)c1ccccc1NS(=O)(=O)c1ccc(F)cc1,8.2,3.31*,17.1,0.0892
COc1ccc2cc(C(C)=O)c(=O)oc2c1,nt,-0.526,9.9,nt
O=C(N/N=C/c1cn(-c2ccccc2)nc1-c1cc2ccccc2o1)c1cccnc1,nt,nt,8.0,0.0749
COc1cccc(C(=O)CSc2nnc(-c3cc(OC)cc(OC)c3)o2)c1,nt,1.09*,nt,?
COc1cc(NC(=O)c2cc(-c3cccs3)on2)cc(OC)c1OC,nt,4.07*,nt,0.0844
CCCC(c1nnnn1Cc1ccc(F)cc1)N1CCN(C2CCCCC2)CC1 (stereo not drawn),-13.3,nt,nt,0.0517*
CC(=O)c1cccc(NC(=O)COC(=O)c2ccc(S(C)(=O)=O)c([N+](=O)[O-])c2)c1,-0.2,-0.115,4.5,nt
